45 compounds from ChEMBL document CHEMBL2046299, “Construction and functionalization of fused pyridine ring leading to novel compounds as potential antitubercular agents” (Bioorg Med Chem Lett, 2012) can be followed below.

Values after ≈ are worked out from the molar mass of the structure shown. A value given as a limit tells only on which side of the number the result lay.

One series deals with Mycobacterium tuberculosis. The series can be described thus: Antitubercular activity against Mycobacterium tuberculosis H37Rv ATCC 27294 assessed as minimum concentration required to inhibit 90% growth after 1 week by fluorescence-based microplate Alamar Blue assay. The class given is functional. To be noted: H37Rv ATCC 27294, 168 h. The gist of the method: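 M. tuberculosis H37Rv, MABA with fluorescence read-out. MIC taken as the lowest concentration cutting fluorescence by 90% relative to bacteria-only controls. Rifampicin, isoniazid and moxifloxacin served as reference compounds.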
A general note: The colour change of resazurin is a common sign of viable cells or microbes.
Regarding `CCOC(=O)c1cc(Cl)[n+]([O-])c2ccc(C)cc12`, the MIC90 was found to be 4.33 µg/mL (≈ 16.3 µM).

Regarding `CCOC(=O)c1cc(Cl)[n+]([O-])c2ccccc12`, the MIC90 was found to be 9.2 µg/mL (≈ 36.6 µM).

With `CCOC(=O)c1cc(Cl)[n+]([O-])c2ccc(F)cc12`, the MIC90 turned out to be 10.9 µg/mL (≈ 40.4 µM).

On to `O=C(O)c1cc(O)n(O)c(=O)c1`, for which the MIC90 is above 100 µg/mL.

As to `Cc1cc(C(=O)O)cc(=O)[nH]1`, the MIC90 is above 50 µg/mL.

Turning to `O=C(O)c1cc(=O)[nH]c2c1CCC2`, the MIC90 was above 50 µg/mL.

On to `O=C(O)c1cc(=O)[nH]c2c1CCCC2`, for which the MIC90 was above 50 µg/mL.

Turning to `O=C(O)c1cc(=O)[nH]c2c1CCCCCC2`, the MIC90 was above 50 µg/mL.

`COC(=O)c1cc(C)[n+]([O-])c(Cl)c1`: the MIC90 was above 100 µg/mL.

As for `COC(=O)c1cc(Cl)[n+]([O-])c2c1CCC2`, the MIC90 was above 100 µg/mL.

With `COC(=O)c1cc(Cl)[n+]([O-])c2c1CCCC2`, the MIC90 is above 100 µg/mL.

In the case of `COC(=O)c1cc(Cl)[n+]([O-])c2c1CCCCCC2`, the MIC90 was above 50 µg/mL.

In the case of `COC(=O)c1cc(C)n(O)c(=O)c1`, the MIC90 is above 100 µg/mL.

Take `CCOc1cc(C(=O)O)c2c([n+]1[O-])CCC2`: the MIC90 is above 100 µg/mL.

In the case of `CCOc1cc(C(=O)O)c2c([n+]1[O-])CCCC2`, the MIC90 is above 100 µg/mL.

As to `Cc1cc(C(=O)O)cc(=O)n1O`, the MIC90 was above 50 µg/mL.

On to `O=C(O)c1cc(=O)n(O)c2c1CCC2`, for which the MIC90 was above 100 µg/mL.

Take `O=C(O)c1cc(=O)n(O)c2c1CCCC2`: the MIC90 was above 100 µg/mL.

Regarding `CCOc1cc(C(=O)O)cc(OCC)[n+]1[O-]`, the MIC90 is above 100 µg/mL.

As for `O=C(O)c1cc(O)nc2ccccc12`, the MIC90 is above 50 µg/mL.

For the compound `Cc1ccc2[nH]c(=O)cc(C(=O)O)c2c1`, the MIC90 is above 50 µg/mL.

For the compound `O=C(O)c1cc(=O)[nH]c2ccc(F)cc12`, the MIC90 is above 50 µg/mL.

As to `O=C(O)c1cc(=O)[nH]c2ccc([N+](=O)[O-])cc12`, the MIC90 was above 50 µg/mL.

On to `O=C(O)c1cc(=O)n(O)c2ccccc12`, for which the MIC90 was above 100 µg/mL.

`Cc1ccc2c(c1)c(C(=O)O)cc(=O)n2O`: the MIC90 was above 100 µg/mL.

For `O=C(O)c1cc(=O)n(O)c2ccc(F)cc12`, the MIC90 is above 100 µg/mL.

Consider `Cc1cc(C(=O)O)cc(Cl)[n+]1[O-]`, for which the MIC90 is above 100 µg/mL.

Regarding `O=C(O)c1cc(Cl)[n+]([O-])c2c1CCC2`, the MIC90 was above 50 µg/mL.

As for `O=C(O)c1cc(Cl)[n+]([O-])c2c1CCCC2`, the MIC90 was above 100 µg/mL.

On to `O=C(O)c1cc(Cl)[n+]([O-])c2c1CCCCCC2`, for which the MIC90 is above 100 µg/mL.

With `O=C(O)c1cc(Cl)[n+]([O-])c2ccccc12`, the MIC90 was above 100 µg/mL.

`Cc1ccc2c(c1)c(C(=O)O)cc(Cl)[n+]2[O-]`: the MIC90 was above 100 µg/mL.

For `O=C(O)c1cc(Cl)[n+]([O-])c2ccc(F)cc12`, the MIC90 is above 100 µg/mL.

As for `NNC(=O)c1cc(=O)[nH]c2c1CCCC2`, the MIC90 was above 100 µg/mL.

With `NNC(=O)c1cc(=O)[nH]c2c1CCC2`, the MIC90 was above 100 µg/mL.

On to `NNC(=O)c1cc(=O)[nH]c2ccccc12`, for which the MIC90 is above 100 µg/mL.

Turning to `Cc1ccc2[nH]c(=O)cc(C(=O)NN)c2c1`, the MIC90 is above 100 µg/mL.

For `NNC(=O)c1cc(=O)[nH]c2ccc(F)cc12`, the MIC90 was above 100 µg/mL.

For the compound `NNC(=O)c1cc(=O)[nH]c2ccc([N+](=O)[O-])cc12`, the MIC90 was above 100 µg/mL.

`CCCn1c(=O)[nH]c(=O)c2c(C(=O)O)cc(=O)[nH]c21`: the MIC90 was above 100 µg/mL.

Turning to `CCCn1c(=O)[nH]c(=O)c2c(C(=O)O)cc(Cl)nc21`, the MIC90 stood at 91.7 µg/mL (≈ 323 µM).

For the compound `O=C(O)c1cc(O)nc(O)c1` [CITRAZINIC ACID], the MIC90 was above 50 µg/mL.

On to `NNC(=O)c1ccncc1` [ISONIAZID], for which the MIC90 worked out at 0.33 µg/mL (≈ 2.41 µM).

As to `COc1c(N2C[C@@H]3CCCN[C@@H]3C2)c(F)cc2c(=O)c(C(=O)O)cn(C3CC3)c12` [MOXIFLOXACIN], the MIC90 amounted to 0.39 µg/mL (≈ 0.972 µM).

Take `CO[C@H]1/C=C/O[C@@]2(C)Oc3c(C)c(O)c4c(O)c(c(/C=N/N5CCN(C)CC5)c(O)c4c3C2=O)NC(=O)/C(C)=C\C=C\[C@H](C)[C@H](O)[C@@H](C)[C@@H](O)[C@@H](C)[C@H](OC(C)=O)[C@@H]1C` [RIFAMPIN]: the MIC90 amounted to 0.05 µg/mL (≈ 0.0608 µM).

Test system in another series: not listed separately
The series can be described thus: (§1) Cytotoxicity against african green monkey Vero cells after 72 hrs by MTS assay. The class given is cell-based, Chlorocebus sabaeus. The conditions noted are these: chlorocebus sabaeus, Vero cells; read-out: INH. For orientation: Formazan colour is commonly taken as a measure of viable cells.
As to `CCOC(=O)c1cc(Cl)[n+]([O-])c2ccc(C)cc12`, the cytotoxicity at 72 h amounted to 96%.

The next series relates to Vero. The series is described as §1. The class given is cell-based, Chlorocebus sabaeus. To be noted: Chlorocebus sabaeus, Vero, 72 h.
`CCOC(=O)c1cc(Cl)[n+]([O-])c2ccc(C)cc12` showed an IC50 below 8 µg/mL.

A further series relates to Mycobacterium tuberculosis. The experiment in a line: Antitubercular activity against non-replicating Mycobacterium tuberculosis assessed as minimum concentration required to inhibit 90% growth after 10 days under anaerobic condition by luciferase-based low-oxygen recovery assay.
Details: not given
The class given is functional. In a few lines: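 Non-replicating M. tuberculosis, low-oxygen recovery assay with luciferase read-out, run on compounds selected from the MABA screen. MIC taken as the lowest concentration inhibiting recovery of luciferase signal by ≥90% relative to bacteria-only controls. Rifampicin, isoniazid and moxifloxacin served as references.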
`NNC(=O)c1ccncc1` [ISONIAZID]: the “inhibition (INH)” value was 84%.

Staying with this series, now noted: Mycobacterium tuberculosis, 240 h.
With `CCOC(=O)c1cc(Cl)[n+]([O-])c2ccc(C)cc12`, the MIC90 was determined as 3.65 µg/mL (≈ 13.7 µM).

In the case of `CCOC(=O)c1cc(Cl)[n+]([O-])c2ccccc12`, the MIC90 worked out at 7.3 µg/mL (≈ 29 µM).

For `CCOC(=O)c1cc(Cl)[n+]([O-])c2ccc(F)cc12`, the MIC90 was 13.1 µg/mL (≈ 48.6 µM).

Consider `NNC(=O)c1ccncc1` [ISONIAZID], for which the MIC90 was above 128 µg/mL.

For the compound `COc1c(N2C[C@@H]3CCCN[C@@H]3C2)c(F)cc2c(=O)c(C(=O)O)cn(C3CC3)c12` [MOXIFLOXACIN], the MIC90 turned out to be 15.9 µg/mL (≈ 39.7 µM).

The term MIC90 denotes the lowest concentration that inhibits either 90% of growth or 90% of the strains tested, depending on the study. What is called IC50 is the concentration needed to halve the response being measured.
